From ChEMBL document CHEMBL1806372, “Cytotoxic ring A-modified steroid analogues derived from Grundmann's ketone” (Eur J Med Chem, 2011)
Calls of active or inactive are those of the source. The rule behind the calls is not given here.

Key:
[1] = tested on: PC-3; assay: Growth inhibition of human PC3 cells after 48 hrs by sulforhodamine B assay; assay type: functional; conditions: PC-3, 48 h
Outline: (§1)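 GI50, TGI and LC50 were derived from log concentration versus % growth inhibition curves for each cell line. GI50 is the concentration giving a 50% decrease in net cell growth. Insensitive lines are reported as greater than the highest concentration.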

[2] = tested on: SK-MEL-28; assay: Cytotoxicity against human SK-MEL-28 cells after 48 hrs by sulforhodamine B assay; assay type: functional; conditions: SK-MEL-28, 48 h, read-out: LC50 (the source's name)
Outline: (§2)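 NCI 60 human tumour cell line panel run to the NCI protocol. GI50, TGI and LC50 come from log concentration vs % growth inhibition curves for each cell line. Lines insensitive at the top concentration are reported with ">".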

[3] = tested on: OVCAR-8; assay: Cytotoxicity against human OVCAR8 cells after 48 hrs by sulforhodamine B assay; assay type: functional; conditions: OVCAR-8, 48 h, read-out: LC50 (the source's name); outline: as §2
[4] = tested on: UACC-62; assay: Cytotoxicity against human UACC62 cells after 48 hrs by sulforhodamine B assay; assay type: functional; conditions: UACC-62, 48 h, read-out: LC50 (the source's name)
[5] = tested on: SK-MEL-28; assay: Growth inhibition of human SK-MEL-28 cells after 48 hrs by sulforhodamine B assay; assay type: functional; conditions: SK-MEL-28, 48 h; outline: as §1
[6] = tested on: HCT-116; assay: Cytotoxicity against human HCT116 cells after 48 hrs by sulforhodamine B assay; assay type: functional; conditions: HCT-116, 48 h, read-out: LC50 (the source's name); outline: as §2
[7] = tested on: 786-0; assay: Growth inhibition of human 786-0 cells assessed as cell growth at 10^-5 M after 48 hrs by sulforhodamine B assay; assay type: functional; conditions: 786-0, 48 h, read-out: Activity
Outline: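 NCI 60-cell panel single high-dose screen: compound applied at 10^-5 M for 48 h, endpoint by sulforhodamine B protein-binding dye. Values reported as growth percent of treated cells relative to untreated control cells.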

[8] = tested on: PC-3; assay: Growth inhibition of human PC3 cells assessed as cell growth at 10^-5 M after 48 hrs by sulforhodamine B assay; assay type: functional; conditions: PC-3, 48 h, read-out: Activity
Outline: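 NCI-60 single high-dose screen run under the NCI protocol. Cells were incubated with compound at 10^-5 M for 48 h. The end point was determined by sulforhodamine B protein staining. Results are reported as percent growth of treated cells relative to untreated control cells.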

[9] = tested on: HL-60; assay: Cytotoxicity against human HL60 cells after 24 hrs by MTT assay; assay type: functional, cell-based; conditions: HL-60, 24 h
Outline: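 HL-60 cells kept in RPMI 1640 with 10% FBS, no antibiotics, 37 °C, humidified 5% CO2. Cells (9 × 10^5 cells/mL) exposed to compound in 96-well plates for 24 h at 37 °C. MTT in PBS (5 mg/mL) added for 2 h, then DMSO, shaken 1 h and read photometrically. IC50 determined; cisplatin reference.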

[10] = tested on: SW-620; assay: Cytotoxicity against human SW620 cells after 48 hrs by sulforhodamine B assay; assay type: functional; conditions: SW-620, 48 h, read-out: LC50 (the source's name)
[11] = tested on: NCI-H23; assay: Growth inhibition of human NCI-H23 cells after 48 hrs by sulforhodamine B assay; assay type: functional; conditions: NCI-H23, 48 h; outline: as §1
[12] = tested on: LOX IMVI; assay: Cytotoxicity against human LOXIMVI cells after 48 hrs by sulforhodamine B assay; assay type: functional; conditions: read-out: LC50 (the source's name); outline: as §2
[13] = tested on: SF-295; assay: Growth inhibition of human SF295 cells after 48 hrs by sulforhodamine B assay; assay type: functional; conditions: SF-295, 48 h; outline: as §1
[14] = tested on: U-251; assay: Growth inhibition of human U251 cells after 48 hrs by sulforhodamine B assay; assay type: functional; conditions: U-251, 48 h
Outline: (§3)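 NCI 60-cell panel five-dose assay. GI50, TGI and LC50 are derived from log concentration versus % growth inhibition curves. Cell lines insensitive at the top concentration are given a ">" prefix.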

[15] = tested on: BT-549; assay: Cytotoxicity against human BT549 cells after 48 hrs by sulforhodamine B assay; assay type: functional; conditions: BT-549, 48 h, read-out: LC50 (the source's name); outline: as §2
[16] = tested on: K562; assay: Growth inhibition of human K562 cells after 48 hrs by sulforhodamine B assay; assay type: functional; conditions: K562, 48 h
Outline: (§4)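 From log concentration versus % growth curves, GI50 (50% decrease in net growth), TGI (total growth inhibition) and LC50 (net 50% loss of initial cells) are derived for each line.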

[17] = tested on: SN12C; assay: Growth inhibition of human SN12C cells assessed as cell growth at 10^-5 M after 48 hrs by sulforhodamine B assay; assay type: functional; conditions: read-out: Activity
Outline: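 NCI 60-cell panel single-dose screen under the NCI protocol. Cells are exposed to compound at one concentration (10^-5 M) for 48 h. The end point is protein staining with sulforhodamine B. Each line is reported as percent growth of treated cells relative to untreated control cells.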

[18] = Antifungal activity against Hyphopichia burtonii assessed as zone of inhibition at 5 uL and 28 degC after 36 hrs by disk diffusion method; assay type: functional
Outline: (§5)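 Agar disc diffusion with the test compound applied as a 1% (w/v) DMSO solution. Yeasts were grown on AC agar and Aspergillus niger on potato dextrose broth agar, each strain spread evenly. Plates were covered and kept 36 h at 28 °C, and the inhibition zone diameter was read in mm. Clotrimazole served as reference.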

[19] = tested on: SNB-19; assay: Growth inhibition of human SNB19 cells after 48 hrs by sulforhodamine B assay; assay type: functional; conditions: SNB-19, 48 h; outline: as §3
[20] = tested on: Aspergillus niger; assay: Antifungal activity against Aspergillus niger assessed as zone of inhibition at 5 uL and 28 degC after 36 hrs by disk diffusion method; assay type: functional; outline: as §5
[21] = tested on: HL-60(TB); assay: Growth inhibition of human HL-60(TB) cells after 48 hrs by sulforhodamine B assay; assay type: functional; conditions: HL-60, 48 h
[22] = tested on: SN12C; assay: Cytotoxicity against human SN12C cells after 48 hrs by sulforhodamine B assay; assay type: functional; conditions: read-out: LC50 (the source's name); outline: as §2
[23] = tested on: NCI-H322M; assay: Cytotoxicity against human NCI-H322M cells after 48 hrs by sulforhodamine B assay; assay type: functional; conditions: read-out: LC50 (the source's name); outline: as §2
[24] = tested on: SK-MEL-2; assay: Cytotoxicity against human SK-MEL-2 cells after 48 hrs by sulforhodamine B assay; assay type: functional; conditions: SK-MEL-2, 48 h, read-out: LC50 (the source's name); outline: as §2
[25] = tested on: OVCAR-8; assay: Growth inhibition of human OVCAR8 cells after 48 hrs by sulforhodamine B assay; assay type: functional; conditions: OVCAR-8, 48 h; outline: as §1
[26] = tested on: DU-145; assay: Growth inhibition of human DU145 cells after 48 hrs by sulforhodamine B assay; assay type: functional; conditions: DU-145, 48 h; outline: as §4
[27] = tested on: NCI-H460; assay: Cytotoxicity against human NCI-H460 cells after 48 hrs by sulforhodamine B assay; assay type: functional; conditions: NCI-H460, 48 h, read-out: LC50 (the source's name); outline: as §2
[28] = tested on: TK-10; assay: Growth inhibition of human TK10 cells after 48 hrs by sulforhodamine B assay; assay type: functional; conditions: TK-10, 48 h; outline: as §3
[29] = tested on: NCI-H522; assay: Growth inhibition of human NCI-H522 cells after 48 hrs by sulforhodamine B assay; assay type: functional; conditions: NCI-H522, 48 h; outline: as §1
[30] = tested on: M14; assay: Cytotoxicity against human M14 cells after 48 hrs by sulforhodamine B assay; assay type: functional; conditions: M14, 48 h, read-out: LC50 (the source's name); outline: as §2

Structure (SMILES): CC(C)CCC[C@@H](C)[C@H]1CC[C@H]2C3=CC[C@@H]4C(=O)C=CC(=O)[C@@H]4[C@@H]3CC[C@]12C
- GI50 [1]: 59 nM
- TGI [1]: 1570 nM
- CC50 [2]: > 100000 nM
- CC50 [3]: > 8120 nM
- CC50 [4]: > 100000 nM
- GI50 [5]: 302 nM
- CC50 [6]: > 3910 nM
- growth at 10 µM [7]: -5.66%
- growth at 10 µM [8]: 9.01%
- IC50 [9]: 700 nM
- CC50 [10]: > 100000 nM
- GI50 [11]: 147 nM
- CC50 [12]: > 4100 nM
- GI50 [13]: 141 nM
- TGI [13]: 539 nM
- GI50 [14]: 94 nM
- TGI [14]: 1230 nM
- CC50 [15]: > 100000 nM
- GI50 [16]: 249 nM
- TGI [16]: > 100000 nM
- growth at 10 µM [17]: 20.1%
- diameter of the inhibition zone (DIZ) [18]: inactive
- GI50 [19]: 654 nM
- TGI [19]: > 100000 nM
- diameter of the inhibition zone (DIZ) [20]: inactive
- GI50 [21]: 153 nM
- CC50 [22]: > 100000 nM
- CC50 [23]: > 100000 nM
- CC50 [24]: > 100000 nM
- GI50 [25]: 58 nM
- TGI [25]: 1180 nM
- GI50 [26]: 632 nM
- TGI [26]: > 100000 nM
- CC50 [27]: > 100000 nM
- GI50 [28]: 2650 nM
- TGI [28]: > 100000 nM
- GI50 [29]: 803 nM
- TGI [29]: > 100000 nM
- CC50 [30]: > 100000 nM

Structure (SMILES): CC(C)CCC[C@@H](C)[C@H]1CC[C@H]2C3=CCn4c(=O)ccc(=O)n4[C@@H]3CC[C@]12C
- GI50 [1]: 243 nM
- TGI [1]: 1110 nM
- CC50 [2]: 4140 nM
- CC50 [3]: > 100000 nM
- CC50 [4]: 5450 nM
- GI50 [5]: 512 nM
- TGI [5]: 1650 nM
- CC50 [6]: 594 nM
- growth at 10 µM [7]: -100%
- growth at 10 µM [8]: -85.5%
- IC50 [9]: 30 nM
- CC50 [10]: 5330 nM
- GI50 [11]: 1420 nM
- TGI [11]: 3580 nM
- CC50 [12]: 3520 nM
- GI50 [13]: 110 nM
- TGI [13]: 627 nM
- GI50 [14]: 438 nM
- TGI [14]: 1590 nM
- CC50 [15]: 2970 nM
- GI50 [16]: 309 nM
- TGI [16]: 2020 nM
- growth at 10 µM [17]: -97.7%
- inhibition zone (IZ) [18]: 10 mm
- GI50 [19]: 1520 nM
- TGI [19]: 3020 nM
- diameter of the inhibition zone (DIZ) [20]: inactive
- GI50 [21]: 113 nM
- TGI [21]: 490 nM
- CC50 [22]: 5280 nM
- CC50 [23]: 5840 nM
- CC50 [24]: 3390 nM
- GI50 [25]: 317 nM
- TGI [25]: 1580 nM
- GI50 [26]: 1040 nM
- TGI [26]: 2260 nM
- CC50 [27]: 5730 nM
- GI50 [28]: 356 nM
- TGI [28]: 1260 nM
- GI50 [29]: 175 nM
- TGI [29]: 459 nM
- CC50 [30]: 3320 nM

Structure (SMILES): CC(C)CCC[C@@H](C)[C@H]1CC[C@H]2[C@@H]3CCN4C(=O)CCC(=O)N4[C@@H]3CC[C@]12C
- growth at 10 µM [7]: 83.8%
- growth at 10 µM [8]: 70.5%
- IC50 [9]: 30000 nM
- growth at 10 µM [17]: 88%
- inhibition zone (IZ) [18]: 15 mm
- diameter of the inhibition zone (DIZ) [20]: inactive
